The pEC50 is −log10 of the EC50, conventionally taken in molar units. A word on the EC90: it is the concentration needed for an effect of 90%. By CC50 is commonly meant the concentration that lowers cell viability or growth by half. In general, pIC50 refers to the IC50 on a negative log10 scale, so that one unit is a factor of ten.

The text below walks through data of paper PMC7571425 (Antiviral Research, 2020).

pEC50, pIC50: −log10 of the molar value. Where two headings read alike, the source gives them in different places.

One series concerns hPSC-CMs. The series is described as follows: Electrophysiological characterization of hPSC-CMs. It counts as cell-based, human. Conditions: for repolarization: dofetilide 10 nM, E4031 30 nM.
The subject of series [1] is SARS-CoV-2. Nature of the series: Image-based. It counts as cell-based, SARS-CoV-2 (hCoV/Korea/KCDC-03/2020). Conditions: Severe acute respiratory syndrome coronavirus 2, 48 h, MOI 2.5, 48 h post-infection.
Series [2] has as its system SARS-CoV-2. The class given is cell-based. As to conditions: for reduction in SARS-CoV-2 titers: 33 μM.
Series [3] is described as follows: Cytotoxicity in mock-infected Vero E6 cells. It counts as cell-based. As to conditions: African green monkey.
The nature of series [4]: Cell viability assay. Conditions: human. It counts as cell-based. An outline of the steps: (§1)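 Cardiomyocytes were differentiated from H9 hESCs or CMC-hiPSC-011 hiPSCs (CHIR99021, then Wnt inhibitor C59; lactate selection days 10–15). They were exposed to graded drug concentrations (DMSO stocks) for 24 h or 48 h. Viability was read by MTS, absorbance 490 nm. CC50 came from four-parameter nonlinear regression. Mean ± SD of at least two independent experiments in triplicate.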

The target in another series is hERG currents (Homo sapiens, UniProt Q12809). Nature of the series: cell-based.
For series [5], the system named is SARS-CoV-2. Nature of the series: RT-qPCR of intracellular SARS-CoV-2 RNA in hPSC-CMs. Conditions: 0.3 μM and 1 μM. It counts as cell-based.
Series [6] relates to SARS-CoV-2. The series is described as follows: CPE-based antiviral assay in Vero E6 cells. The class given is cell-based, SARS-CoV-2 (hCoV/Korea/KCDC-03/2020).
A short description of series [7]: Cell viability assay. It counts as cell-based. Conditions: human. An outline of the steps:
as §1
The source holds these as a separate data set.

The mark [8] stands for this setting: hESC-CMs (human embryonic stem cell-derived cardiomyocytes).

Chain of hERG currents (Q12809 whole entry): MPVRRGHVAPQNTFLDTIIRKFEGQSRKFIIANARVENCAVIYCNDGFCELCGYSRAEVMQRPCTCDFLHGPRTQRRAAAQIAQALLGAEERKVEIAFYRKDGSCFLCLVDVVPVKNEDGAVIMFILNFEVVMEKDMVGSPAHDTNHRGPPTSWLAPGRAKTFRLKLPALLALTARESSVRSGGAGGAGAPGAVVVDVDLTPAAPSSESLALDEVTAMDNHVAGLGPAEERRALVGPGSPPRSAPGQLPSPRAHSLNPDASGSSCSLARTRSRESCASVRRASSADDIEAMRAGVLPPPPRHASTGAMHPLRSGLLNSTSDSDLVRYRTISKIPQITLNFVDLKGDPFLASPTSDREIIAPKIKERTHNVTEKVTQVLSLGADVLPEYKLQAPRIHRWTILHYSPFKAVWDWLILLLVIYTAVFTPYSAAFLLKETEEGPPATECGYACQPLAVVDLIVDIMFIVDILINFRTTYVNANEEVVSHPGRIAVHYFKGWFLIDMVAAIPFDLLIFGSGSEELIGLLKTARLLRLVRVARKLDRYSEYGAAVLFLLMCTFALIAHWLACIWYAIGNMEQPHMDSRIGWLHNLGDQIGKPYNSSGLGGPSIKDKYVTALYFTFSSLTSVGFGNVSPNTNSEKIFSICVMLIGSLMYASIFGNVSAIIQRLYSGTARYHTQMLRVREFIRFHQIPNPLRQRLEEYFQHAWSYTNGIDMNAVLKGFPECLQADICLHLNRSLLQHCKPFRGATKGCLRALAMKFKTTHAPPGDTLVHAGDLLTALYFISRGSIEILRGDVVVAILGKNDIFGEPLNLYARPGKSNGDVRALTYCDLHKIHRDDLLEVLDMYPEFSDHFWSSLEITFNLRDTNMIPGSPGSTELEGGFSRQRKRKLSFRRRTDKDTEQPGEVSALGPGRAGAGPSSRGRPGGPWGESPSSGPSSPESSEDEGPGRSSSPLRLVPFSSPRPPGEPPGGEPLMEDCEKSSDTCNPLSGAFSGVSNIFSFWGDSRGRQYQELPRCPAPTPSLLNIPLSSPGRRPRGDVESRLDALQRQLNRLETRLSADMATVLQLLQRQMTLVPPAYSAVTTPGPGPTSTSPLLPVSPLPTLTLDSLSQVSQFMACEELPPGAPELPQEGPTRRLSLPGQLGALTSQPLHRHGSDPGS

With `CC(C)NCC(O)c1ccc(O)c(O)c1` (centres unmarked) [isoprenaline], the “rate of AP” value in the series with hPSC-CMs (100 nM) is given as “substantially increased”.

Take `CCN(CC)CCCC(C)Nc1ccnc2cc(Cl)ccc12` (centres unmarked) [Chloroquine]: the pEC50 was 4.55 in the series on SARS-CoV-2 [1] (hESC-CMs) and 4.92 in the series with SARS-CoV-2 [1] (hiPSC-CMs). The figures for the EC90 in the series with SARS-CoV-2 [1] (hESC-CMs) and in the series on SARS-CoV-2 [1] (hiPSC-CMs) were > 84.9 µM and 24.1 µM, respectively. The “infectious viral particle production” value in the series with SARS-CoV-2 [2] (hESC-CMs and hiPSC-CMs, highest tested concentration) is “complete suppression”. Moreover, the entries for the “reduction in SARS-CoV-2 titers” value with SARS-CoV-2 [2] (hESC-CMs) and in the series on SARS-CoV-2 [2] (hiPSC-CMs) were 2.3 log10 PFU/ml and 0.3 log10 PFU/ml, respectively. Also, the “effect on viral titers” value in the series on SARS-CoV-2 [2] (hPSC-CMs, 11 μM) is reported as “did not affect”. In series [3], the CC50 at 72 h was > 100 µM. The CC50 at 48 h in the series “Cell viability assay [4]” (setting [8]) is 84.9 µM. Further, the “Na+ peak amplitude and T-wave” value in the series with hiPSC-CMs (30 min exposure) is “pronounced reduction of Na^+ peak amplitude and T-wave flattening”. The “field potential duration (FPD)” value in the series with hiPSC-CMs (30 min exposure) is reported as “increased the field potential duration (FPD) of hiPSC-CMs in a dose-dependent manner”.

In the series on SARS-CoV-2 [1] (hESC-CMs), `CCC(CC)COC(=O)[C@H](C)N[P@](=O)(OC[C@H]1O[C@@](C#N)(c2ccc3c(N)ncnn23)[C@H](O)[C@@H]1O)Oc1ccccc1` [Remdesivir] had a pEC50 of 6.22 and an EC90 of 1.3 µM. For the same compound, in the series with SARS-CoV-2 [1] (hiPSC-CMs), the pEC50 is 6.70 and the EC90 worked out at 0.33 µM. At hERG currents, the pIC50 was < 4.00. Further, in the series on SARS-CoV-2 [2] (hESC-CMs and hiPSC-CMs, 0.3 μM and 1 μM remdesivir), the viral particle production result is given as “Complete suppression”. Further, the “reduction of viral titer” value in the series on SARS-CoV-2 [2] (hPSC-CMs, 0.1 μM) is reported as “minimal reduction”. The “intracellular viral mRNA synthesis” value with SARS-CoV-2 [5] is reported as “complete inhibition”. In series [3], the CC50 at 72 h was > 100 µM. Further, the “selectivity index (SI)” value in the series on SARS-CoV-2 [6] (CC50/EC50) is reported as > 50. Further, in “Cell viability assay [4]” (setting [8]), half-maximal cytotoxicity (CC50 at 24 h) was put at 17.7 µM and it took 10.2 µM to reach half-maximal cytotoxicity (CC50 at 48 h). The compound further displayed a CC50 in “Cell viability assay [4]” (hPSC-CMs (hESC-CMs and hiPSC-CMs)) of 10.2 to 39.4 µM. In the series with hiPSC-CMs (30 min exposure), the “concentration that reduced Na+ peak amplitudes and spontaneous beating rates, followed by complete cessation of spontaneous beating” value is ≥ 30 µM; the “field potential duration (FPD)” value was “dose-dependent prolongations of FPD”. For the same compound, in the series on hiPSC-CMs (data not shown), the “Early afterdepolarizations (EADs) and delayed afterdepolarizations (DADs)” value is on record as “not detected”. Besides, in “Cell viability assay [7]”, the CC50 at 24 h stood at 39.4 µM and the midpoint of cytotoxicity, the CC50 at 48 h, lay at 15.6 µM.

On to `CN(CCOc1ccc(NS(C)(=O)=O)cc1)CCc1ccc(NS(C)(=O)=O)cc1` [dofetilide], for which the repolarization result with hPSC-CMs was “significantly delayed”.

Consider `Cc1cccc(CCN2CCC(C(=O)c3ccc(NS(C)(=O)=O)cc3)CC2)n1` [E4031], for which, in the series with hPSC-CMs, the repolarization result is on record as “significantly delayed”.

In turn, `CCN(CCO)CCCC(C)Nc1ccnc2cc(Cl)ccc12` (centres unmarked) [Hydroxychloroquine, hydroxychloroquine] returned a CC50 at 72 h in series [3] of 76.1 µM.

Regarding `NC(=O)c1nc(F)c[nH]c1=O` [Favipiravir (T-705), favipiravir], the “in vitro antiviral activity against SARS-CoV-2” value in the series on SARS-CoV-2 [6] was “no apparent in vitro antiviral activity”.
